Results as given in ChEMBL document CHEMBL1134785, “Synthesis and biological evaluation of prostaglandin-F alkylphosphinic acid derivatives as bone anabolic agents for the treatment of osteoporosis” (J Med Chem, 2001).

Key:
[1] = test system: Rattus norvegicus; test: Endosteal eroded surface(%) measured Histomorphometrically after a dose of 3000 ug/kg in tibial diaphysis; assay type: functional
In short: (§1)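 Tibial histomorphometry in 6-month-old rats, OVX 60 days before treatment, then daily injection for 60 days. Vehicle was acetate-buffered saline with methylcellulose and polyoxyethylenesorbitan monooleate. Rats received xylenol orange 90 mg/kg before treatment and calcein 10 mg/kg at 14 and 4 days pre-sacrifice. Rats were killed by cardiac puncture under ketamine/xylazine. Groups were compared with vehicle by ANOVA plus LSD test.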

[2] = test system: Rattus norvegicus; test: Derived trabecular thickness (um) measured using micro Computed Tomography(CT) after a dose of 1000 ug/kg in Vertebral Bone; assay type: functional, Trabecula
In short: (§2)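 Micro-CT of the fifth lumbar vertebra, measuring cancellous bone volume and architecture. Rats were 6 months old, OVX 60 days before treatment, then dosed daily for 60 days. Test-agent doses were 10–3000 µg/kg, given as a once-daily subcutaneous injection; 6 mg/kg/day was given to the positive-control group. Groups were compared with vehicle by ANOVA plus LSD test.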

[3] = test system: Rattus norvegicus; test: Bone formation rate/bone volume (%/year) bone measured histomorphometrically after a dose of 1000 ug/kg in proximal tibial metaphysis; assay type: functional; conditions: at 1000 µg/kg
[4] = test system: Rattus norvegicus; test: Mineral apposition rate ([…])bone measured Histomorphometrically after a dose of 10 ug/kg in tibial diaphysis; assay type: functional
In short: (§3)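 Six-month-old rats, bilaterally ovariectomized, 6-8 per group, on natural chow. After 60 days they received once-daily subcutaneous dosing for 60 days at 0.01–3.0 mg/kg. Vehicle was acetate-buffered saline with methylcellulose and polyoxyethylenesorbitan monooleate. Labels were xylenol orange 90 mg/kg before treatment and calcein 10 mg/kg 14 and 4 days before sacrifice. Tibial histomorphometry was read under fluorescent light, with ANOVA/LSD versus vehicle.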

[5] = test system: Rattus norvegicus; test: Bone formation rate/tissue volume (%/year) bone measured histomorphometrically after a dose of 300 ug/kg in proximal tibial metaphysis; assay type: functional; conditions: at 300 µg/kg
[6] = test system: Rattus norvegicus; test: Mineralizing surface/bone surface(%) measured Histomorphometrically after a dose of 3000 ug/kg in proximal tibial metaphysis; assay type: functional
In short: (§4)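 Ovariectomized six-month-old rats, 6-8 per group, were dosed subcutaneously once daily at 0.01–3.0 mg/kg for 60 days, starting 60 days after surgery. Vehicle was acetate-buffered saline, methylcellulose and polyoxyethylenesorbitan monooleate. Labels were xylenol orange 90 mg/kg pretreatment and calcein 10 mg/kg at 14 and 4 days before necropsy. Histomorphometry covered the proximal tibial metaphysis, 1–4 mm distal to the growth plate–metaphyseal junction. ANOVA/LSD versus vehicle.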

[7] = test system: Rattus norvegicus; test: Tissue area (mm) measured Histomorphometrically after a dose of 30 ug/kg in tibial diaphysis; assay type: functional
In short: (§5)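 Rats on natural chow (1.46% Ca) were bilaterally ovariectomized at 6 months and left untreated for 60 days. They then received once-daily subcutaneous doses for 60 days, with vehicle of acetate-buffered saline, methylcellulose and polysorbate. Xylenol orange (90 mg/kg) was given before treatment and calcein (10 mg/kg) 14 and 4 days before sacrifice. Tibiae were analysed by fluorescent histomorphometry, 6-8 rats/group, ANOVA/LSD vs vehicle.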

[8] = test system: Rattus norvegicus; test: connectivity density (mm-3) using micro Computed Tomography(CT) after a does of 300 ug/kg in Vertebral Bone; assay type: functional
In short: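 Rats were ovariectomized at 6 months of age and, after 60 days, dosed subcutaneously once daily for 60 days, with vehicle of acetate-buffered saline, methylcellulose and polysorbate. At necropsy the fifth lumbar vertebra was scanned by micro-CT to obtain cancellous architecture. Groups were 6-8 rats; results were compared to vehicle by ANOVA with least significant difference test.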

[9] = test system: Rattus norvegicus; test: Trabecular thickness […] measured Histomorphometrically after a dose of 10 ug/kg in proximal tibial metaphysis; assay type: functional, Trabecula
In short: (§6)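 Six-month-old rats were ovariectomized, and 60 days later daily subcutaneous dosing began for 60 days, with vehicle of acetate-buffered saline, methylcellulose and polysorbate. Xylenol orange (90 mg/kg) labelled bone pre-treatment and calcein (10 mg/kg) 14 and 4 days pre-sacrifice. Histomorphometry covered the proximal tibial metaphysis 1-4 mm distal to the growth plate-metaphyseal junction. Groups were 6-8 rats, compared by ANOVA/LSD vs vehicle.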

[10] = test system: Rattus norvegicus; test: Tissue area (mm) measured Histomorphometrically after a dose of 100 ug/kg in tibial diaphysis; assay type: functional; in short: as §5
[11] = test system: Rattus norvegicus; test: Bone formation rate/tissue volume (%/year) bone measured histomorphometrically after a dose of 3000 ug/kg in proximal tibial metaphysis; assay type: functional; conditions: at 3000 µg/kg
[12] = test system: Rattus norvegicus; test: Marrow area (mm) measured Histomorphometrically after a dose of 10 ug/kg in tibial diaphysis; assay type: functional; in short: as §3
[13] = test system: Rattus norvegicus; test: Endosteal mineralizing surface Histomorphometrically after a dose of 300 ug/kg in tibial diaphysis; assay type: functional; in short: as §3
[14] = test system: Rattus norvegicus; test: Periosteal mineralizing surface (%) measured Histomorphometrically after a dose of 100 ug/kg in tibial diaphysis; assay type: functional; in short: as §5
[15] = test system: Rattus norvegicus; test: Endosteal eroded surface(%) measured Histomorphometrically after a dose of 300 ug/kg in tibial diaphysis; assay type: functional; in short: as §1
[16] = test system: Rattus norvegicus; test: Endosteal eroded surface(%) measured Histomorphometrically after a dose of 30 ug/kg in tibial diaphysis; assay type: functional; in short: as §1
[17] = test system: Rattus norvegicus; test: Directly measured thickness(um) using micro Computed Tomography(CT) after a dose of 10 ug/kg in Vertebral Bone; assay type: functional; in short: as §2
[18] = test system: Rattus norvegicus; test: Bone formation rate/tissue volume (%/year)bone Histomorphometrically after a dose of 1000 ug/kg in proximal tibial metaphysis; assay type: functional; conditions: at 1000 µg/kg
[19] = test system: Rattus norvegicus; test: Tissue area (mm) measured Histomorphometrically after a dose of 10 ug/kg in tibial diaphysis; assay type: functional; in short: as §5
[20] = test system: Rattus norvegicus; test: Mineral apposition rate ([…])bone measured Histomorphometrically after a dose of 1000 ug/kg in tibial diaphysis; assay type: functional; in short: as §3
[21] = test system: Rattus norvegicus; test: Mineral apposition rate ([…])bone measured Histomorphometrically after a dose of 3000 ug/kg in proximal tibial metaphysis; assay type: functional; in short: as §4
[22] = test system: Rattus norvegicus; test: Mineral apposition rate ([…])bone measured Histomorphometrically after a dose of 100 ug/kg in tibial diaphysis; assay type: functional; in short: as §3
[23] = test system: Rattus norvegicus; test: Periosteal mineralizing surface (%) measured Histomorphometrically after a dose of 10 ug/kg in tibial diaphysis; assay type: functional; in short: as §5
[24] = test system: Rattus norvegicus; test: Bone formation rate/bone volume (%/year)bone measured Histomorphometrically after a dose of 300 ug/kg in proximal tibial metaphysis; assay type: functional; conditions: at 300 µg/kg
[25] = test system: Rattus norvegicus; test: Directly measured thickness(um) using micro Computed Tomography(CT) after a dose of 1000 ug/kg in Vertebral Bone; assay type: functional; in short: as §2
[26] = test system: Rattus norvegicus; test: Trabecular thickness […] measured Histomorphometrically after a dose of 3000 ug/kg in proximal tibial metaphysis; assay type: functional, Trabecula; in short: as §6
[27] = test system: Rattus norvegicus; test: Directly measured thickness(um) using micro Computed Tomography(CT) after a dose of 30 ug/kg in Vertebral Bone; assay type: functional; in short: as §2
[28] = test system: Rattus norvegicus; test: Bone Volume /Tissue Volume (%)measured using micro Computed Tomography(CT) after a dose of 1000 ug/kg in Vertebral Bone; assay type: functional; conditions: at 1000 µg/kg
[29] = test system: Rattus norvegicus; test: Bone Volume /Tissue Volume (%)measured Histomorphometrically after a dose of 100 ug/kg in proximal tibial metaphysis; assay type: functional; conditions: at 100 µg/kg
[30] = test system: Rattus norvegicus; test: Periosteal mineral apposition rate ([…]) measured Histomorphometrically after a dose of 10 ug/kg in tibial diaphysis; assay type: functional; in short: as §3
[31] = test system: Rattus norvegicus; test: Derived trabecular thickness (um) measured using micro Computed Tomography(CT) after a dose of 3000 ug/kg in Vertebral Bone; assay type: functional, Trabecula; in short: as §2
[32] = test system: Rattus norvegicus; test: Periosteal mineralizing surface (%) measured Histomorphometrically after a dose of 3000 ug/kg in tibial diaphysis; assay type: functional; in short: as §5
[33] = test system: Rattus norvegicus; test: Endosteal eroded surface(%) measured Histomorphometrically after a dose of 1000 ug/kg in tibial diaphysis; assay type: functional; in short: as §1

CP(=O)(O)CCC/C=C\C[C@@H]1[C@@H](/C=C/[C@@H](O)COc2ccccc2)[C@H](O)C[C@@H]1O
Endosteal eroded surface [1]: 2.2%
Derived trabecular thickness [2]: 80.6 µm
Activity [3]: 251.82%
Mineral apposition rate [4]: 0.71 µm/day
Activity [5]: 18.03%
Activity [6]: 23.66%
Tissue area [7]: 5.19 mm
Connectivity density [8]: 66.71 mm**-3
Trabecular thickness [9]: 35.7 µm
Tissue area [10]: 4.95 mm
Activity [11]: 20.13%
Marrow area [12]: 0.93 mm²
Endosteal mineralizing surface [13]: 29.02%
Periosteal mineralizing surface [14]: 15.21%
Endosteal eroded surface [15]: 1.32%
Endosteal eroded surface [16]: 2.01%
Directly measured thickness [17]: 118 µm
Activity [18]: 23.44%
Tissue area [19]: 5.09 mm
Mineral apposition rate [20]: 1.01 µm/day
Mineral apposition rate [21]: 0.94 µm/day
Mineral apposition rate [22]: 0.42 µm/day
Periosteal mineralizing surface [23]: 25.86%
Activity [24]: 322.61%
Directly measured thickness [25]: 128 µm
Trabecular thickness [26]: 55.8 µm
Directly measured thickness [27]: 126 µm
Activity [28]: 36.98%
Activity [29]: 5.84%
Periosteal mineral apposition rate [30]: 0.49 µm day-1
Derived trabecular thickness [31]: 83.8 µm
Periosteal mineralizing surface [32]: 11.109%
Endosteal eroded surface [33]: 2.74%
